A selection: hits, their analogues and other compounds. The true share with any hit is near 3.3%.
PglD DTNB = C. jejuni PglD acetyltransferase inhibitors, primary screen, biochemical, DTNB colorimetric, single point; UDP-N-acetylbacillosamine N-acetyltransferase PglD (Campylobacter jejuni); purified PglD enzyme, DTNB colorimetric CoA detection; inhibition, % at 12.5 µM; 360,000 compounds, 0.098% hits; in the data active = inhibition above about 16%, passing the limit was not always enough; inconclusive = no clear call, values can overlap the other calls
E-sel inducer = E-selectin induction in HUVECs, primary screen, imaging, HUVEC, immunofluorescence imaging, single point | normalized: neutral wells 0, TNF-alpha wells 100 | 260,000 compounds, 0.37% hits | activation, % at 7.58 µM | P16581;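 active = mean E-selectin-positive cell signal at least 10% of the positive control, reached in at least 60% of replicates, without over 20% cell loss; inconclusive = no rule given, readout overlaps actives, possibly toxicity-flagged; inactive = the rest, including those meeting only one limit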
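Assay system: HUVEC primary endothelial cells. Input: 3,000 HUVEC seeded per well. Doses: one compound dose added by pin transfer. Read-out basis: % PE-positive cells. Benchmarks: TNF-alpha high, DMSO low. Detection: immunofluorescence imaging. Buffer or medium: EGM-2, gelatin.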
Xi reactivation = activators of inactive X chromosome reactivation, primary screen, imaging, XiGFP fibroblasts, GFP high-content imaging, set 2; XiGFP mouse fibroblasts, % GFP-positive cells imaging, 3 d; cells co-treated with 5-aza-dC sensitizer; scaled so ellipticine positive control = 100%; activation, % at 7.58 µM; 360,000 compounds, 0.055% hits; AID 743238, 2013;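 active = mean normalized replicate activation at least 10% and every replicate at or above 10%; inconclusive = only one of the two criteria met; inactive = mean below 10% and not all replicates reach 10%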
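Assay system: SV40-immortalized XiGFP fibroblast cells, line 68-5-11; buffer or medium: DMEM plus 5-aza-dC sensitizer; compound: one concentration, pinned; timing: compounds 3 days, fix/stain 15 min at room temperature; benchmarks: positive control ellipticine, 6 µM final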
Statin myotox sup = suppressors of statin myotoxicity in C2C12 myotubes, primary screen, cell-based, single point, plate reader. AID 602340, 2012. 330,000 compounds, 0.78% hits. C2C12 myotubes + simvastatin, ATP luminescence, 48 h; scaled: DMSO 0, geranylgeraniol control 100. rescue of ATP level, % at 7.49 µM;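 active = mean ATP rescue above about 67%, or every replicate alone reaching that limit, limit read from the data, passing the limit was not always enough; inconclusive = no clear call, values can overlap the other calls; inactive = mean under the limit and some replicate under it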;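 note: myotubes were challenged with 10 µM simvastatin during compound exposure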
DENV2 CPE = inhibitors of DENV2 cytopathic effect, primary screen, cell-based, plate reader, single concentration | 350,000 compounds, 1.7% hits | DENV2-infected cells, cytopathic effect rescue | CPE inhibition, % at 9.99 µM; in the data active = CPE inhibition above about 20%, passing the limit was not always enough; inconclusive = no clear call, values can overlap the other calls; tested in BHK-21 cells
FGF22 binding = binders of human FGF22 protein, primary screen, FGF22 synaptogenesis inhibitor project, biophysical, thermal shift, single point; activity (Tm shift, normalised), % at 9.99 µM; recombinant FGF22 thermal shift, SYPRO orange fluorescence; percent of sucrose octasulfate shift, DMSO zero; AID 651658, 2012; 340,000 compounds, 1.5% hits;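 active = mean Tm shift, scaled 0 neutral to 100 positive control, at about 1.3% or above, every replicate too, limit read from the data; inconclusive = no clear call, values can overlap the other calls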
Target sequence (Q9HCT0 whole entry, looked up): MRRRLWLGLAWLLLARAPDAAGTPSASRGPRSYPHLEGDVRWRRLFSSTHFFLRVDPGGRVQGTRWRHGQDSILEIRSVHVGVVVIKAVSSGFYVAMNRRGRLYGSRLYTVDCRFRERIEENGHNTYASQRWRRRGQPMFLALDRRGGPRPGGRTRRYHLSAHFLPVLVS
PglD confirm = PglD acetyltransferase inhibitors, confirmation, biochemical, DTNB absorbance, single point, cherry-picked samples; shares compounds with PglD DTNB; Purified C. jejuni PglD, DTNB absorbance 412 nm; inhibition, % at 20 µM; 320 tested, under 10 active; AID 743156, 2013;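 active = mean inhibition across replicates of at least 20% with every single replicate also at 20% or more; inconclusive = mean inhibition at least 20% but some replicate falls below 20%; inactive = mean inhibition under 20% and not all replicates reach it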;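 note: initial rate of CoA release by acetyl transfer from AcCoA to the UDP-4-amino sugar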
Numbers stand for hits; – = inactive; ? = inconclusive; · = no result shown.

SMILES	PglD DTNB	E-sel inducer	Xi reactivation	Statin myotox sup	DENV2 CPE	FGF22 binding	PglD confirm
CN(C)CC(=O)Nc1ccc2c(c1)C(=O)N(C)[C@H]1CC[C@H](CC(=O)Nc3ccc(F)cc3)O[C@@H]1CO2	·	·	–	·	·	·	·
C[C@@H]1CCCCO[C@H](CN(C)Cc2ccc(Cl)c(Cl)c2)[C@H](C)CN([C@@H](C)CO)C(=O)c2cc(NS(=O)(=O)c3cn(C)cn3)ccc2O1	–	–	–	·	–	–	·
Oc1cc2c(cc1CN1CCN(c3cccc(C(F)(F)F)c3)CC1)CCC2	55.1	·	·	–	·	·	–
C[C@H]1CN([C@@H](C)CO)C(=O)Cc2cc(NC(=O)Nc3ccc4c(c3)OCO4)ccc2O[C@@H]1CN(C)C(=O)Nc1ccc2c(c1)OCO2	–	–	–	–	–	–	·
CN1CCN(C(=O)C[C@H]2CC[C@H]3[C@@H](COC[C@@H](O)CN3Cc3cccc(Cl)c3)O2)CC1	–	–	–	–	–	–	·
NC(=O)c1c(NC(=O)C2CCCO2)sc2c1CCC2 (configuration not stated)	–	·	·	–	·	·	·
O=C(C[C@@H]1C=C[C@H](NC(=O)C2CC2)[C@H](CO)O1)Nc1ccccc1	–	–	–	–	?	–	·
CN(C)C(=O)C[C@H]1C[C@H]2c3cc(NC(=O)C4CCC4)ccc3O[C@H]2[C@H](CO)O1	–	–	–	–	–	–	·
CCC(C)(C)NC(=O)Cc1ccc(C)cc1	47.6	·	·	–	·	·	–
CS(=O)(=O)Nc1cccc(NC(=O)c2cccc3c(-c4cccnc4)coc23)c1	35.0	·	·	–	·	·	–
CCCNC(=O)C[C@@H]1CC[C@H]2[C@@H](COC[C@@H](O)CN2C(=O)C2CCOCC2)O1	–	–	–	–	–	–	·
O=C(C[C@@H]1C=C[C@H](NC(=O)C2CC2)[C@@H](CO)O1)NC1CCC1	–	–	–	–	–	–	·
CC(C(=O)Nc1ccc(Cl)cc1)N(C)Cc1cccs1 (configuration not stated)	23	·	·	–	–	–	–
Cc1cccc(C(=O)NCCNC(=O)c2ccco2)c1	20.2	–	–	–	?	–	–
O=C(c1ccncc1)N1CC(=O)N2[C@H](C1)[C@@H](c1ccc(/C=C/c3ccccc3)cc1)[C@@H]2CO	·	–	–	·	–	·	·
Cc1c(C(=O)NC(C)C)sc2ncn(CC(=O)N3CCC(C)CC3)c(=O)c12	24.5	·	·	–	·	·	–
Nc1ccc(-c2cnc(-c3ccc(N)cc3)nc2)cc1	30.9	·	·	–	·	·	–
CCN(CC)C(=O)c1ccccc1NC(=O)c1ccccc1	28.5	–	–	–	–	–	–
CC(C(=O)N1CCCc2c1c(=O)oc1ccc(O)cc21)N1CCc2ccccc2C1 (configuration not stated)	23.0	·	·	·	·	·	–
CC(C)OCCCn1c(=NC(=O)c2cccs2)c(C#N)cc2c(=O)n3ccccc3nc21	68.3	–	–	·	–	–	–
O=C(CCCOc1ccccc1)Nc1cccc(S(=O)(=O)N2CCOCC2)c1	20.8	–	–	–	–	–	–
O=C(NNS(=O)(=O)c1ccc(Cl)cc1)c1sccc1-n1cccc1	24.9	·	·	–	·	·	–
CNC[C@@H]1Oc2ccc(NC(=O)CCN3CCOCC3)cc2CC(=O)N([C@H](C)CO)C[C@@H]1C	–	·	·	–	–	·	·
C[C@@H]1CCCCO[C@@H](CN(C)Cc2ccccc2)[C@@H](C)CN([C@H](C)CO)C(=O)c2cc(NC(=O)Nc3ccc(C(F)(F)F)cc3)ccc2O1	–	–	–	·	–	–	·
COc1ccc2c3c([nH]c2c1)[C@@H](CO)N(S(C)(=O)=O)CC31CN(C(=O)c2ccncc2)C1	·	–	–	·	–	–	·
SMILES	PglD DTNB	E-sel inducer	Xi reactivation	Statin myotox sup	DENV2 CPE	FGF22 binding	PglD confirm
COc1ccc(NC(=O)CC2C(=O)NCCN2C(=O)c2ccccc2)cc1 (configuration not stated)	–	·	–	·	?	–	·
O=C(CSc1ccccc1)NCCc1ccc(F)cc1	75.7	–	–	–	–	–	–
COc1ccc2c(c1)C(=O)c1ccccc1CO2	40.3	·	·	·	·	·	–
C[C@H]1CN([C@@H](C)CO)S(=O)(=O)c2ccc(-c3ccc(F)cc3)cc2O[C@H]1CN(C)C(=O)C1CCCCC1	–	–	–	–	–	–	·
Cc1ccc(C(=O)COC(=O)CCCC(=O)Nc2cc(C(F)(F)F)ccc2Cl)cc1C	24.3	–	–	·	·	·	–
C[C@H]1CCc2cnnn2COCCNC1=O	·	·	–	·	·	·	·
O=C(CC1CC1)N1CC2(C1)[C@@H](c1ccccc1)[C@@H](CO)N2CC1CCOCC1	·	–	–	·	–	–	·
O=C(NCc1ccco1)C1OCCc2ccccc21 (configuration not stated)	24.9	·	·	–	·	·	–
O=C(Cc1ccccn1)NCC[C@H]1CC[C@H](NS(=O)(=O)c2ccc(F)cc2)[C@H](CO)O1	–	–	–	–	–	–	·
C[C@@H]1CN([C@@H](C)CO)C(=O)c2cc(-c3cccc(F)c3)cnc2O[C@H]1CN(C)C(=O)Nc1cc(F)ccc1F	–	–	–	–	–	–	·
CC(C)c1ccc(NC(=O)CSc2nnc(CN3CCOCC3)n2C)cc1	99.0	–	–	–	–	–	–
COc1ccc(C2CC(c3ccccc3)=NN2C(=O)COC(=O)/C=C/c2ccc(O)c(OC)c2)cc1 (configuration not stated)	34.3	–	–	–	?	–	–
COc1ccccc1-c1nnc(SCc2ccccn2)n1C	62.0	·	·	–	·	·	–
CC(O)(c1cccnc1)c1nc(-c2ccc3ccccc3c2)cs1 (configuration not stated)	22.2	–	–	–	–	–	–
CSCC[C@H](NC(=O)OC(C)(C)C)c1nnc(SCC(N)=O)o1	·	·	·	–	·	·	·
CCNC(=O)CC1C(=O)N(c2ccccc2)C(=O)N1Cc1ccc(OC)cc1 (configuration not stated)	33.1	·	·	–	·	·	–
O=C(CCn1cnc2ccccc21)N/N=C/c1ccccc1O	–	·	–	–	–	–	·
C/C=C/c1ccc(C2[C@H]3CNC[C@@H]2N3C(=O)NC2CCCCC2)cc1 (some centres not stated)	·	–	–	·	–	–	·
O=S1(=O)CCO[C@H]2Cc3ccccc3[C@H]2N1Cc1ccc(F)cc1	27.4	·	–	–	–	–	–
CC(C)n1cc(/C=C2/NC(=O)N(c3cccc(Cl)c3)C2=O)c2ccccc21	–	·	·	–	·	·	·
CC(C)Oc1cc(F)ccc1-c1cc(C(=O)Nc2cccc(C(F)(F)F)c2)[nH]n1	24	–	–	–	?	–	–
Cc1cc(=O)[nH]c(SCC(=O)Nc2ccc(Br)cc2)c1C#N	21.1	–	·	–	·	·	–

Screening results (PubChem BioAssay)
